In ChEMBL document CHEMBL4052597, “Symmetrically Substituted Xanthone Amphiphiles Combat Gram-Positive Bacterial Resistance with Enhanced Membrane Selectivity” (J Med Chem, 2017):
Values after ≈ are worked out from the molar mass of the structure shown. Active and inactive are the calls of the source. The rule behind the calls is not given here.

What was measured:
Bacillus cereus = assay: Antibacterial activity against Bacillus cereus ATCC 11778 after 24 hrs by two fold dilution assay; assay type: functional; details: ATCC 11778, 24 h
How it was run: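 Broth macro-dilution per CLSI in cation-adjusted Mueller-Hinton broth; compounds dissolved in DMF, diluted in PBS to 1000 µg/mL stock, then serial 2-fold dilutions in CA-MHB in tubes. Inoculum from 18-20 h TSA colonies (direct colony suspension), adjusted to about 5× 10^5 CFU/mL. MIC read after 24 h at 35 °C as lowest concentration with no visible growth; biological replicates.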

Staphylococcus aureus [1] = assay: Antibacterial activity against methicillin-resistant Staphylococcus aureus DM 9808R after 24 hrs by two fold dilution assay; assay type: functional
How it was run: (§1)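 CLSI broth macrodilution in cation-adjusted Mueller-Hinton broth. Compounds were dissolved in DMF and diluted in PBS to a 1000 µg/mL stock, then serially 2-fold diluted in CA-MHB. The inoculum came from colonies on 18-20 h TSA plates (direct colony suspension), adjusted to ~5×10^5 CFU/mL. Incubation was 24 h at 35 °C. MIC is the lowest concentration with no visible growth versus control. Biological replicates.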

Staphylococcus aureus [2] = assay: Antibacterial activity against Staphylococcus aureus DM 4001R after 24 hrs by two fold dilution assay; assay type: functional; how it was run: as §1
Staphylococcus aureus [3] = assay: Antibacterial activity against methicillin-resistant Staphylococcus aureus DM 21455 after 24 hrs by two fold dilution assay; assay type: functional; details: DM 21455, 24 h; how it was run: as §1
Lipid bilayer [4] = assay: Induction of membrane damage in DOPE/DOPG large unilamellar vesicles assessed as calcein leakage at compound to lipid ratio of 1:16 after 1 hr by fluorescence assay relative to control
How it was run: (§2)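 100 nm calcein-loaded LUVs made by film hydration; lipid content set by total phosphorus assay. DOPC/cholesterol (3:1, w/w) mimics mammalian and DOPE/DOPG (3:1, w/w) bacterial membranes. Compound in DMF added at lipid-to-compound ratio 16 (6.25 µM compound), final DMF limited to 0.5%. Fluorescence monitored at ex 490/em 520 nm for 1 hour; replicated.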

Lipid bilayer [5] = assay: Induction of membrane damage in DOPC/cholesterol large unilamellar vesicles assessed as calcein leakage at compound to lipid ratio of 1:16 after 1 hr by fluorescence assay relative to control; how it was run: as §2
Staphylococcus aureus [6] = assay: Disruption of cytoplasmic membrane in Staphylococcus aureus isolate DM4001R at 2 times MIC after 3000 secs by SYTOX green dye based fluorescence assay; assay type: functional
How it was run: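 Clinical S. aureus isolate DM4001R incubated with SYTOX Green plus compound; membrane permeabilization read as increased fluorescence intensity. Measurements replicated.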

Staphylococcus aureus [7] = assay: Disruption of membrane in Staphylococcus aureus isolate DM4001R assessed as increase in ATP leakage at 4 times MIC after 1 hr by ATP bioluminescent assay relative to control; assay type: functional
How it was run: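 S. aureus DM4001 grown to exponential phase, washed three times in 20 mM PBS (pH 7), resuspended to OD600 0.2. Compound added, suspensions held 1 hour at 37 °C, then centrifuged. Supernatant mixed with luciferase/luciferin enzyme mix; extracellular ATP quantified by luminescence. Replicated.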

[8] = Selectivity index, ratio of HC50 for New Zealand White rabbit RBC to MIC for Staphylococcus aureus DM 4001R
How it was run: (§3)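 Ratio of HC50 to MIC. For HC50, fresh New Zealand White rabbit RBCs were pelleted (3000 rpm, 10 min), washed twice in PBS and mixed with serially diluted compounds (in DMF or PBS) at a final 4% v/v. After 60 min at 37 °C and centrifugation, supernatant absorbance was read at 576 nm. % hemolysis was normalised to 2% Triton X-100 (positive) and PBS/DMF (negative). MIC came from CA-MHB broth macrodilution, 24 h at 35 °C.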

[9] = Selectivity index, ratio of HC50 for New Zealand White rabbit RBC to MIC for methicillin-resistant Staphylococcus aureus DM 9808R; how it was run: as §3
[10] = Selectivity index, ratio of HC50 for New Zealand White rabbit RBC to MIC for Bacillus cereus ATCC 11778; how it was run: as §3
[11] = Selectivity index, ratio of HC50 for New Zealand White rabbit RBC to MIC for methicillin-resistant Staphylococcus aureus DM 21455; how it was run: as §3

Structure (SMILES) | MIC (Bacillus cereus) [µg/mL] | MIC (Staphylococcus aureus [1]) [µg/mL] | MIC (Staphylococcus aureus [2]) [µg/mL] | MIC (Staphylococcus aureus [3]) [µg/mL] | Activity (Lipid bilayer [4]) [%] | Activity (Lipid bilayer [5]) [%] | Activity (Staphylococcus aureus [6]) | Activity (Staphylococcus aureus [7]) [%] | Selectivity Index [8] | Selectivity Index [9] | Selectivity Index [10] | Selectivity Index [11]
CCCCN(CCCC)CCCNC(=O)COc1cc(OCC=C(C)C)cc2oc3cc(OCC=C(C)C)cc(OCC(=O)NCCCN(CCCC)CCCC)c3c(=O)c12 | 6.25 (≈ 7.36 µM) | 3.13 (≈ 3.69 µM) | 3.13 (≈ 3.69 µM) | 3.13 (≈ 3.69 µM) |  |  |  |  |  |  |  | 
COC(=O)[C@H](CCCNC(=N)N)NC(=O)[C@H](CCCNC(=N)N)NC(=O)COc1cc(OC/C=C(\C)CCC=C(C)C)cc2oc3cc(OC/C=C(\C)CCC=C(C)C)cc(OCC(=O)N[C@@H](CCCNC(=N)N)C(=O)N[C@@H](CCCNC(=N)N)C(=O)OC)c3c(=O)c12 | 25 (≈ 19.2 µM) | 25 (≈ 19.2 µM) | 25 (≈ 19.2 µM) | 25 (≈ 19.2 µM) |  |  |  |  |  |  |  | 
CCN(CC)CCCNC(=O)COc1cc(OCC=C(C)C)cc2oc3cc(OCC=C(C)C)cc(OCC(=O)NCCCN(CC)CC)c3c(=O)c12 | 25 (≈ 33.9 µM) | 12.5 (≈ 17 µM) | 6.25 (≈ 8.48 µM) | 6.25 (≈ 8.48 µM) |  |  |  |  |  |  |  | 
COC(=O)[C@H](CCCNC(=N)N)NC(=O)COc1cc(OCC(=O)N[C@@H](CCCNC(=N)N)C(=O)OC)c2c(=O)c3c(OCC(=O)N[C@@H](CCCNC(=N)N)C(=O)OC)cc(OCC=C(C)C)cc3oc2c1 | 50 (≈ 49.4 µM) | 50 (≈ 49.4 µM) | 50 (≈ 49.4 µM) | 50 (≈ 49.4 µM) |  |  |  |  |  |  |  | 
CC(C)=CCOc1cc(O)c2c(=O)c3c(O)cc(OCC=C(C)C)cc3oc2c1 | > 50 | > 50 | > 50 | > 50 |  |  |  |  |  |  |  | 
CC(C)=CCOc1cc(OCC(=O)NCCCN(C)C)c2c(=O)c3c(OCC(=O)NCCCN(C)C)cc(OCC=C(C)C)cc3oc2c1 | 12.5 (≈ 18.4 µM) | 12.5 (≈ 18.4 µM) | 6.25 (≈ 9.18 µM) | 6.25 (≈ 9.18 µM) |  |  |  |  |  |  |  | 
COC(=O)[C@H](CCCCN)NC(=O)COc1cc(OCC=C(C)C)cc2oc3cc(OCC=C(C)C)cc(OCC(=O)N[C@@H](CCCCN)C(=O)OC)c3c(=O)c12 | 6.25 (≈ 7.84 µM) | 12.5 (≈ 15.7 µM) | 12.5 (≈ 15.7 µM) | 6.25 (≈ 7.84 µM) | 48.2 | < 20 | Active | 106.7 |  |  |  | 
COC(=O)[C@H](CCCNC(=N)N)NC(=O)COc1cc(OCC=C(C)C)cc2oc3cc(OCC=C(C)C)cc(OCC=C(C)C)c3c(=O)c12 | 1.56 (≈ 2.25 µM) | 1.56 (≈ 2.25 µM) | 1.56 (≈ 2.25 µM) | 0.78 (≈ 1.13 µM) |  |  |  |  | 21 to 42 | 21 to 42 | 21 to 42 | 21 to 42
